Experimental data reported in ChEMBL document CHEMBL1129428 (J Med Chem, 1996).

Tests used:
[1] = test system: Mus musculus; assay: Anticonvulsant activity after intraperitoneal injection into mice measured in a maximal electroshock scree (MES) screen; format: functional
[2] = test system: Mus musculus; assay: Compound was tested for anticonvulsant activity after intraperitoneal injection into mice by using MES screen test after 1 hr; format: functional; conditions: ip
In short: (§1)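 Quantitative intraperitoneal mouse testing in the MES, scPTZ or rotorod neurotoxicity screens at the peak time given for each compound (0.25–2 h). ED50 or TD50 reported in mg/kg with 95% CI and slope (SE).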

[3] = Compound was tested for toxicity after intraperitoneal injection into mice by using neurotoxicity screen test after 1 hr; format: organism-based; conditions: mouse, in vivo, ip; in short: as §1
[4] = test system: Mus musculus; assay: Anticonvulsant activity after intraperitoneal injection into mice by using MES screen test after 0.5 hr; format: functional
[5] = test system: Mus musculus; assay: Compound was tested for anticonvulsant activity after intraperitoneal injection into mice by using scPTZ screen test after 1 hr; format: functional; conditions: ip; in short: as §1
[6] = test system: Mus musculus; assay: Compound was tested for toxicity after intraperitoneal injection into mice by using toxicity screen test after 4 hr; format: organism-based; conditions: in vivo, ip
In short: (§2)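 Mice injected intraperitoneally at 30, 100 and 300 mg/kg and examined 0.5 and 4 h afterwards. Each entry is the minimum dose giving activity (MES protection, scPTZ protection, or rotorod failure for neurotoxicity) in half or more of the mice. Activity is called absent if nothing occurs at 300 mg/kg.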

[7] = test system: Rattus norvegicus; assay: Compound was tested for anticonvulsant activity after Oral Administration into Rats by using MES screen test after 0.5h,dose 50 mg/kg; number of rats out of four which were protected; format: functional
In short: (§3)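 Rats received the compound orally. […] Rats were tested in the MES screen at 0.25, 0.5, 1, 2 and 4 h. Each value is the number of rats protected out of 4. The test followed NINDS procedures.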

[8] = test system: Rattus norvegicus; assay: Compound was tested for anticonvulsant activity after Oral Administration into Rats by using MES screen test after 0.25h,dose 50 mg/kg; number of rats out of four which were protected; format: functional; in short: as §3
[9] = test system: Rattus norvegicus; assay: Compound was tested for anticonvulsant activity after Oral Administration into Rats by using MES screen test after 2h,dose 50 mg/kg; number of rats out of four which were protected; format: functional; in short: as §3
[10] = test system: Mus musculus; assay: Toxicity after intraperitoneal injection into mice by using toxicity screen test after 0.5 hr; format: organism-based; conditions: in vivo, ip; in short: as §2
[11] = test system: Rattus norvegicus; assay: Compound was tested for anticonvulsant activity after Oral Administration into Rats by using MES screen test after 4h,dose 50 mg/kg; number of rats out of four which were protected; format: functional; in short: as §3
[12] = test system: Rattus norvegicus; assay: Compound was tested for anticonvulsant activity after Oral Administration into Rats by using MES screen test after 1h,dose 50 mg/kg; number of rats out of four which were protected; format: functional; in short: as §3
[13] = test system: Rattus norvegicus; assay: Compound was tested for anticonvulsant activity after Oral Administration into Rats by using MES screen test after 2h,dose 12.5 mg/kg; No activity was demonstarted; format: functional, organism-based; parameters: dose 12.5 mg/kg; in short: as §3
[14] = test system: Rattus norvegicus; assay: Compound was tested for anticonvulsant activity after Oral Administration into Rats by using MES screen test after 1h,dose 12.5 mg/kg; No activity was demonstarted; format: functional, organism-based; parameters: dose 12.5 mg/kg; in short: as §3
[15] = test system: Rattus norvegicus; assay: Compound was tested for anticonvulsant activity after Oral Administration into Rats by using MES screen test after 0.25h,dose 12.5 mg/kg; No activity was demonstarted; format: functional, organism-based; parameters: dose 12.5 mg/kg; in short: as §3
[16] = test system: Rattus norvegicus; assay: Compound was tested for anticonvulsant activity after Oral Administration into Rats by using MES screen test after 0.5h,dose 12.5 mg/kg; No activity was demonstarted; format: functional, organism-based; parameters: dose 12.5 mg/kg; in short: as §3
[17] = test system: Rattus norvegicus; assay: Compound was tested for anticonvulsant activity after Oral Administration into Rats by using MES screen test after 0.25h,dose 12.5 mg/kg; number of rats out of four which were protected; format: functional; in short: as §3
[18] = test system: Rattus norvegicus; assay: Compound was tested for anticonvulsant activity after Oral Administration into Rats by using MES screen test after 1h,dose 12.5 mg/kg; number of rats out of four which were protected; format: functional; in short: as §3
[19] = test system: Rattus norvegicus; assay: Compound was tested for anticonvulsant activity after Oral Administration into Rats by using MES screen test after 2h,dose 12.5 mg/kg; number of rats out of four which were protected; format: functional; in short: as §3
[20] = test system: Mus musculus; assay: Anticonvulsant activity after intraperitoneal injection into mice by using scPTZ screen test after 4 hr; format: functional
[21] = test system: Rattus norvegicus; assay: Compound was tested for anticonvulsant activity after Oral Administration into Rats by using MES screen test after 4h,dose 12.5 mg/kg; number of rats out of four which were protected; format: functional; in short: as §3
[22] = test system: Rattus norvegicus; assay: Anticonvulsant activity after oral administration into rats; format: functional; parameters: concentration or dose not given beside the values
[23] = test system: Mus musculus; assay: Anticonvulsant activity after intraperitoneal injection into mice by using scPTZ screen after 0.5 hr; format: functional
[24] = Compound was tested for toxicity after intraperitoneal injection into mice by using neurotoxicity screen test after 2 hr; format: organism-based; conditions: mouse, in vivo, ip; in short: as §1
[25] = test system: Rattus norvegicus; assay: Compound was tested for anticonvulsant activity after Oral Administration into rat by using MES screen test after 2 hr; format: functional
In short: (§4)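 Rats dosed orally, typically at 50 mg/kg first, then mostly 12.5 mg/kg (some compounds at 30 mg/kg), and tested by maximal electroshock. Four rats per compound, scored at 0.25, 0.5, 1, 2 and 4 h as the number of rats protected out of 4.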

[26] = Protection index = TD50/ED50; format: ADME; conditions: read-out: PI
[27] = Compound was tested for toxicity after oral administration in rat by using neurotoxicity screen test after 0.25-24 hr; format: organism-based; conditions: in vivo
In short: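 Rat neurotoxicity after oral dosing, observed at 0.25, 0.5, 1, 2, 4, 6, 8 and 24 h (8 h omitted for one compound).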

[28] = Partition coefficient (logP); format: physicochemical; conditions: octanol/water
In short: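 Partition between 1-octanol and buffer at pH 7.4, with solutions prepared in 1-octanol before buffer is added. Quantified by UV, using λmax and ε values measured in 1-octanol.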

[29] = test system: Rattus norvegicus; assay: Compound was tested for anticonvulsant activity after Oral Administration into Rats by using MES screen test after 0.25h,dose 50 mg/kg; No activity was demonstarted; format: functional, organism-based; parameters: dose 50 mg/kg; in short: as §3
[30] = test system: Rattus norvegicus; assay: Compound was tested for anticonvulsant activity after Oral Administration into rat by using MES screen test after 4 hr; format: functional; in short: as §4
[31] = Protection index = TD50/ED50 (MES); conditions: mouse, in vivo; read-out: PI

NC(=O)N/N=C/c1ccc(Oc2ccc(F)cc2Cl)cc1
Dose [1]: 30 mg/kg | ED50 [2]: 13.1 mg/kg | TD50 at 1 h [3]: 62.5 mg/kg | Dose [4]: 30 mg/kg | ED50 [5]: > 68 mg/kg | Dose [6]: 300 mg/kg | Activity [7]: 4 | Activity [8]: 4 | Activity [9]: 4 | Dose [10]: 100 mg/kg | Activity [11]: 4 | Activity [12]: 4

NC(=O)N/N=C\c1ccc(OC(=O)c2ccccc2)cc1
Dose [1]: 300 mg/kg | Activity [13]: No activity | Activity [14]: No activity | Activity [15]: No activity | Activity [16]: No activity

N#Cc1ccc(Oc2ccc(/C=N\NC(N)=O)cc2)cc1
Dose [1]: 30 mg/kg | Activity [17]: 2 | Activity [18]: 4 | Activity [19]: 4 | Dose [4]: 30 mg/kg | Dose [20]: 30 mg/kg | Dose [6]: 100 mg/kg | Activity [21]: 4 | Activity [22]: 4 | Dose [10]: 300 mg/kg | Dose [23]: 30 mg/kg

NC(=O)N/N=C/c1ccc(Oc2ccc3ccccc3c2)cc1
Dose [1]: 100 mg/kg | Activity [17]: 1 | Activity [18]: 3 | Activity [19]: 4 | Dose [4]: 100 mg/kg | Dose [20]: 300 mg/kg | Activity [21]: 4 | Activity [16]: No activity

NC(=O)N/N=C\c1ccc(OC(=O)c2ccc(Cl)cc2)cc1
Dose [1]: 300 mg/kg | Activity [17]: 1 | Activity [18]: 1 | Activity [13]: No activity | Activity [21]: 2 | Activity [16]: No activity

NC(=O)N/N=C\c1ccc(Oc2ccncc2)cc1
Dose [1]: 300 mg/kg | Activity [13]: No activity | Activity [14]: No activity | Activity [15]: No activity | Activity [21]: 2 | Activity [16]: No activity

Cc1ccc(Oc2ccc(/C=N/NC(N)=O)cc2)cc1
Dose [1]: 100 mg/kg | ED50 [2]: 14.7 mg/kg | TD50 at 2 h [24]: 204 mg/kg | ED50 [25]: 3.43 mg/kg | selectivity ratio [26]: 2.3 | Dose [4]: 30 mg/kg | ED50 [5]: 88.6 mg/kg | TD50 [27]: > 500 mg/kg | Activity [7]: 4 | Activity [8]: 3 | Activity [9]: 4 | Activity [11]: 4 | Activity [12]: 4

NC(=O)N/N=C/c1ccc(Oc2ccccc2)cc1
Dose [1]: 300 mg/kg | Dose [4]: 100 mg/kg | Activity [7]: 3 | logP [28]: 2.66 | Activity [9]: 4 | Activity [11]: 4 | Activity [29]: No activity | Activity [12]: 4

NC(=O)N/N=C\c1ccc(Oc2ccc(-c3ccccc3)cc2)cc1
Dose [1]: 300 mg/kg | Activity [19]: 3 | Activity [14]: No activity | Dose [20]: 300 mg/kg | Activity [15]: No activity | Dose [6]: 300 mg/kg | Activity [21]: 1 | Activity [16]: No activity

CCCCc1ccc(Oc2ccc(/C=N/NC(N)=O)cc2)cc1
Dose [1]: 100 mg/kg | Activity [19]: 1 | Dose [4]: 300 mg/kg | Activity [14]: No activity | Activity [15]: No activity | Dose [6]: 300 mg/kg | Activity [21]: 2 | Activity [16]: No activity

N=C(N)N/N=C/c1ccc(Oc2ccc(F)cc2)cc1
Dose [1]: 30 mg/kg | Activity [19]: 1 | Dose [4]: 300 mg/kg | Activity [14]: No activity | Activity [15]: No activity | Dose [6]: 100 mg/kg | Activity [21]: 2 | Activity [16]: No activity | Dose [10]: 100 mg/kg | Dose [23]: 30 mg/kg

NC(=O)N/N=C/c1ccc(Oc2ccc(F)cc2)cc1
Dose [1]: 100 mg/kg | ED50 [2]: 12.9 mg/kg | TD50 at 1 h [3]: 108 mg/kg | Dose [4]: 30 mg/kg | ED50 [5]: > 54 mg/kg | TD50 [27]: > 500 mg/kg | Activity [7]: 4 | logP [28]: 1.91 | Activity [8]: 2 | Activity [9]: 4 | Activity [11]: 4 | Activity [12]: 4

NC(=O)N/N=C\c1ccc(Oc2cccc(F)c2F)cc1
Dose [1]: 100 mg/kg | ED50 [2]: 45.8 mg/kg | TD50 at 2 h [24]: 293 mg/kg | Activity [18]: 4 | ED50 [30]: 6.15 mg/kg | Activity [19]: 4 | Dose [4]: 100 mg/kg | ED50 [5]: > 350 mg/kg | Activity [15]: No activity | Activity [21]: 4 | Activity [22]: 3 | Dose [23]: 300 mg/kg

C/C(=N/NC(N)=O)c1ccc(Sc2ccc(C)cc2)cc1
Dose [1]: 100 mg/kg | Activity [19]: 3 | Dose [4]: 100 mg/kg | Activity [14]: No activity | Activity [15]: No activity | Activity [21]: 4 | Activity [16]: No activity | Dose [23]: 100 mg/kg

C/C(=N/NC(N)=O)c1ccc(Oc2ccc(C)cc2)cc1
Dose [1]: 100 mg/kg | ED50 [2]: 5.62 mg/kg | TD50 at 1 h [3]: 57.9 mg/kg | Activity [18]: 2 | Activity [19]: 4 | selectivity ratio [26]: 3.09 | Dose [4]: 30 mg/kg | ED50 [5]: 18.7 mg/kg | Activity [15]: No activity | Activity [21]: 4 | Activity [22]: 1 | selectivity ratio [31]: 10.3 | Dose [23]: 30 mg/kg
